In test [1] the test system is Human alphaherpesvirus 1. In words: Effective concentration to inhibit 50% of herpes simplex virus type 1 replication in a cell culture model. The format is functional, organism-based.
For test [2], the system named is Human alphaherpesvirus 2. In words: Effective concentration to inhibit 50% of herpes simplex virus type 2 replication in a cell culture model. The format is functional, organism-based.
The test system of test [3] is Hepatitis C virus. In words: Effective concentration to inhibit 50% of hepatitis C virus replication in a cell culture model. It counts as functional, organism-based, Hepacivirus hominis. Put shortly: (§1)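 HCV replicon Huh-Luc/neo cells grown to confluence, then treated with varying drug concentrations in DMEM with 10% dFBS for 3 days. Medium was removed and cells lysed in passive lysis buffer, shaken 15 min at room temperature. Lysate was mixed with luciferase substrate and luminescence read immediately as the measure of replicon activity.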

Test [4] relates to Hepatitis B virus. In words: Effective concentration to inhibit 50% of hepatitis B virus replication in a cell culture model. The format is functional, organism-based.
The subject of a further test is CCRF-CEM. In words: Cytotoxicity against CEM cell lines of human. The format is functional. The conditions noted are these: read-out: ID50 (the source's name).
The subject of test [5] is Human gammaherpesvirus 4. In words: Effective concentration to inhibit 50% of epstein Barr virus replication in a cell culture model. The format is functional, organism-based.
The nature of test [6]: Effective concentration to inhibit 50% of human immunodeficiency virus replication in a cell culture model. It counts as functional.
Test [7] in a line: Effective concentration to inhibit 50% of cytomegalovirus (CMV) replication in a cell culture model. It counts as functional.
The test system of a further test is MT2. In words: Cytotoxicity against MT-2 cell lines of human. The format is functional. The conditions noted are these: read-out: ID50 (the source's name).
In test [8] the test system is Hepatitis C virus. In words: Percent inhibition against Hepatitis C virus replication in a cell culture model. The format is functional, Hepacivirus hominis. In outline: as §1
Test [9] has as its system Human alphaherpesvirus 2. In words: Effective concentration to inhibit 50 % of Herpes simplex virus type 2 replication in a cell culture model. The note with it: Oryctolagus cuniculus.
For test [10], the system named is Hepatitis B virus. In words: Effective concentration to inhibit 50 % of hepatitis B virus replication in a cell culture model (3.4>10). It counts as functional, organism-based.
The subject of test [11] is Human alphaherpesvirus 2. In words: Effective concentration to inhibit 50 % of herpes simplex virus type 2 replication in a cell culture model;ND=Not determined. The note with it: Oryctolagus cuniculus.
Test [12] concerns Human alphaherpesvirus 1. In words: Effective concentration to inhibit 50 % of Herpes simplex virus type 1 replication in a cell culture model. The format is functional, organism-based.
Test [13] deals with Human gammaherpesvirus 4. In words: Effective concentration to inhibit 50 % of Epstein Barr virus replication in a cell culture model. It counts as functional, organism-based, epsteinBarr virus.

Structures are written as SMILES.

For orientation: EC50 means the midpoint of the concentration-response curve. A low value points to greater potency. For the compound `NC(=O)c1cc2ccc3c(c2c(-c2ccc4c(c2)OCO4)c1C(=O)O)OCO3`, the 50% effective concentration (EC50) in the test with Human alphaherpesvirus 1 [1] was 0.15 µM; in the test with Human alphaherpesvirus 2 [2], < 0.1 µM; with Hepatitis C virus [3] it was 3 µM; in the test with Hepatitis B virus [4], 0.8 µM; in the test with Human gammaherpesvirus 4 [5] it was 9 µM; in test [6] it was > 5 µM. In addition, the EC50 in [7] was 0.45 µM. Moreover, the IC50 in the test on CCRF-CEM is 8.4 µM; in the test on MT2, 5 µM.

Turning to `NC(=O)c1cc2ccc3c(c2c(-c2ccc4c(c2)OCO4)c1C(N)=O)OCO3`, the EC50 was > 50 µM with Human alphaherpesvirus 1 [1]; > 50 µM in the test with Human alphaherpesvirus 2 [2]; > 10 µM in the test with Hepatitis C virus [3]; > 10 µM in the test with Hepatitis B virus [4]; > 20 µM in the test with Human gammaherpesvirus 4 [5]; > 100 µM in test [6]. Moreover, the IC50 with CCRF-CEM and in the test on MT2 was > 100 µM in each case.

As a reminder, the Inhibition is the share of the control response that was lost under treatment. `O=c1[nH][nH]c(=O)c2c(-c3ccc4c(c3)OCO4)c3c4c(cc(Br)c3cc12)OCO4`: the EC50 was 16 µM in the test on Human alphaherpesvirus 1 [1]; > 20 µM in the test on Human alphaherpesvirus 2 [2]; 3 µM in the test on Hepatitis C virus [3]; > 10 µM in the test with Hepatitis B virus [4]; > 20 µM in the test with Human gammaherpesvirus 4 [5]; 2.5 µM in test [6]. For the same compound, in the test with Hepatitis C virus [8], the Inhibition was 45%. For the same compound, the IC50 in the test on CCRF-CEM is 28 µM; in the test on MT2 it was > 100 µM.

For `CCOC(=O)c1c(C(=O)OCC)c(-c2ccc3c(c2)OCO3)c2c3c(ccc2c1OC)OCO3`, the EC50 is > 50 µM with Human alphaherpesvirus 1 [1]; > 50 µM in the test with Human alphaherpesvirus 2 [2]; > 10 µM with Hepatitis C virus [3]; > 20 µM in the test on Hepatitis B virus [4]; > 20 µM with Human gammaherpesvirus 4 [5]; > 24 µM in test [6]. For the same compound, the IC50 was > 100 µM in the test on CCRF-CEM and 24 µM in the test with MT2.

As for `O=C1OCc2c1cc1c(Br)cc3c(c1c2-c1ccc2c(c1)OCO2)OCO3`, the EC50 is > 50 µM with Human alphaherpesvirus 1 [1]; > 50 µM in the test with Human alphaherpesvirus 2 [2]; > 10 µM with Hepatitis C virus [3]; > 40 µM in the test on Hepatitis B virus [4]; > 15 µM in the test with Human gammaherpesvirus 4 [5]; > 100 µM in test [6]. The IC50 with CCRF-CEM is 100 µM; with MT2, > 100 µM.

For the compound `O=C1NCc2c1cc1c(Br)cc3c(c1c2-c1ccc2c(c1)OCO2)OCO3`, the EC50 in the test with Human alphaherpesvirus 1 [1] was 6.5 µM; with Human alphaherpesvirus 2 [2], > 20 µM; in the test with Hepatitis C virus [3], 10 µM; in the test on Hepatitis B virus [4], > 10 µM; in the test with Human gammaherpesvirus 4 [5], > 20 µM; in test [6], > 54 µM. Moreover, the IC50 stood at 38 µM in the test on CCRF-CEM and 54 µM in the test with MT2.

As to `O=C(O)c1cc2c(Br)cc3c(c2c(-c2ccc4c(c2)OCO4)c1CO)OCO3`, the EC50 in the test on Human alphaherpesvirus 1 [1] is > 50 µM; in the test with Human alphaherpesvirus 2 [2] it was > 50 µM; in the test on Hepatitis B virus [4] it was > 18 µM; in the test with Human gammaherpesvirus 4 [5], > 20 µM; in test [6], > 50 µM; in test [7], > 20 µM. Further, the IC50 with CCRF-CEM came out at 46.5 µM; with MT2, 50 µM.

For `O=C(O)c1cc2c(Cl)cc3c(c2c(-c2ccc4c(c2)OCO4)c1CO)OCO3`, the EC50 in the test on Human alphaherpesvirus 1 [1] is > 50 µM; in the test on Human alphaherpesvirus 2 [2] it was > 20 µM; in the test with Hepatitis C virus [3], > 10 µM; in the test on Hepatitis B virus [4], > 10 µM; in the test with Human gammaherpesvirus 4 [5] it was > 20 µM; in [6], > 60 µM. Also, in test [7], the EC50 is > 20 µM. Besides, the IC50 in the test on CCRF-CEM was > 100 µM; in the test on MT2, 60 µM.

For `O=C1OCc2c1cc1c(I)cc3c(c1c2-c1ccc2c(c1)OCO2)OCO3`, the EC50 in the test with Human alphaherpesvirus 1 [1] was > 25 µM; in the test on Human alphaherpesvirus 2 [2], > 25 µM; in the test with Hepatitis C virus [3], > 10 µM; in the test with Hepatitis B virus [4], > 20 µM; in the test with Human gammaherpesvirus 4 [5], > 10 µM; in test [6] it was > 80 µM. Moreover, the IC50 with CCRF-CEM amounted to 70 µM; in the test with MT2 it was 80 µM.

As for `CCOC(=O)c1c(C(=O)OCC)c(-c2ccc3c(c2)OCO3)c2c3c(ccc2c1O)OCO3`, the EC50 is > 50 µM in the test with Human alphaherpesvirus 1 [1]; > 10 µM in the test with Hepatitis C virus [3]; > 10 µM with Hepatitis B virus [4]; > 50 µM in the test with Human alphaherpesvirus 2 [9]; > 10 µM in the test with Human gammaherpesvirus 4 [5]; > 15 µM in [6]. For the same compound, the IC50 in the test with CCRF-CEM came out at 39 µM; in the test with MT2 it was 15 µM.

Consider `O=C1OC(=O)c2c1cc1ccc3c(c1c2-c1ccc2c(c1)OCO2)OCO3`, for which the EC50 in the test with Human alphaherpesvirus 1 [1] was > 50 µM; with Human alphaherpesvirus 2 [2], > 50 µM; in the test with Hepatitis C virus [3], > 10 µM; with Hepatitis B virus [4] it was > 10 µM; in the test with Human gammaherpesvirus 4 [5] it was > 20 µM; in test [6], > 100 µM. The compound also displayed an EC50 in [7] of 17.6 µM. For the same compound, the results for the IC50 in the test with CCRF-CEM and with MT2 were > 50 µM and > 100 µM, respectively.

On to `O=C1c2cc3ccc4c(c3c(-c3ccc5c(c3)OCO5)c2C(=O)N1CCCOCc1ccccc1)OCO4`, for which the EC50 with Human alphaherpesvirus 1 [1] was > 50 µM; in the test with Human alphaherpesvirus 2 [2], > 50 µM; in the test with Hepatitis C virus [3], 10 µM; with Human gammaherpesvirus 4 [5] it was > 5 µM; in [6], > 100 µM. Also, in the test with Hepatitis C virus [8], the Inhibition was determined as 62%. Moreover, the IC50 in the test with CCRF-CEM and in the test on MT2 was > 100 µM throughout.

As to `O=C(O)c1cc2c(I)cc3c(c2c(-c2ccc4c(c2)OCO4)c1CO)OCO3`, the EC50 was > 50 µM in the test on Human alphaherpesvirus 1 [1]; > 50 µM in the test on Human alphaherpesvirus 2 [2]; 10 µM with Hepatitis C virus [3]; > 20 µM in the test on Human gammaherpesvirus 4 [5]; > 80 µM in test [6]; > 20 µM in test [7]. The results for the IC50 in the test on CCRF-CEM and in the test with MT2 were > 100 µM and 80 µM, respectively.

With `O=C1c2cc3ccc4c(c3c(-c3ccc5c(c3)OCO5)c2C(=O)N1CCCO)OCO4`, the EC50 was > 30 µM in the test on Human alphaherpesvirus 1 [1]; > 30 µM in the test on Human alphaherpesvirus 2 [2]; > 10 µM with Hepatitis C virus [3]; > 20 µM in the test on Hepatitis B virus [4]; > 5 µM with Human gammaherpesvirus 4 [5]; > 22 µM in test [6]. The compound also returned an EC50 in test [7] of 8.1 µM. For the same compound, the IC50 in the test with CCRF-CEM came out at 27 µM; in the test with MT2, 22 µM.

Take `O=C1OCc2c1cc1c(Cl)cc3c(c1c2-c1ccc2c(c1)OCO2)OCO3`: the EC50 in the test on Human alphaherpesvirus 1 [1] was 23 µM; with Human alphaherpesvirus 2 [2] it was > 25 µM; with Hepatitis C virus [3], > 10 µM; in the test with Hepatitis B virus [4] it was > 60 µM; with Human gammaherpesvirus 4 [5] it was > 20 µM; in test [6], > 50 µM. Besides, in test [7], the EC50 amounted to 8.8 µM. For the same compound, the results for the IC50 in the test with CCRF-CEM and in the test with MT2 were 27 µM and 50 µM, respectively.

`O=C(O)c1cc2ccc3c(c2c(-c2ccc4c(c2)OCO4)c1CO)OCO3`: the EC50 in the test on Human alphaherpesvirus 1 [1] is 9 µM; with Hepatitis B virus [10] it was > 3.4 µM; with Human alphaherpesvirus 2 [2] it was 25 µM; in the test on Hepatitis C virus [3] it was 10 µM; with Human gammaherpesvirus 4 [5] it was > 20 µM; in [6] it was > 10 µM. This compound showed an EC50 in test [7] of 2.5 µM. Besides, the values for the IC50 in the test with CCRF-CEM and in the test on MT2 were 30 µM and 10 µM, respectively.

As to `Nc1nc2c(ncn2COCCO)c(=O)[nH]1` [ACYCLOVIR], the values for the EC50 in the test with Hepatitis B virus [4], in the test with Human alphaherpesvirus 2 [11] and in the test on Human alphaherpesvirus 1 [12] were 0.02 µM, 51 µM and 8 µM, respectively.

Consider `O=C1OCc2c1cc1ccc3c(c1c2-c1ccc2c(c1)OCO2)OCO3` [HELIOXANTHIN], for which the concentration giving a half-maximal response (EC50) is 2 µM in the test on Human alphaherpesvirus 1 [1]; 35 µM with Human alphaherpesvirus 2 [2]; > 3 µM in the test on Hepatitis C virus [3]; > 1 µM in the test with Hepatitis B virus [4]; > 20 µM with Human gammaherpesvirus 4 [5]; > 2.5 µM in [6]. Further, the EC50 in test [7] was 7.3 µM. In addition, the results for the IC50 in the test with CCRF-CEM and in the test on MT2 were 30 µM and 2.5 µM, respectively.

For the compound `Nc1ccn([C@@H]2CS[C@H](CO)O2)c(=O)n1` [LAMIVUDINE], the EC50 in the test with Human gammaherpesvirus 4 [13] was 0.4 µM.

Source of the values: ChEMBL document CHEMBL1141180, “Synthesis and antiviral activity of helioxanthin analogues” (J Med Chem, 2005).
